{
  "source": "ChEMBL document CHEMBL1212705",
  "about": "“Gene expression signatures and small-molecule compounds link a protein kinase to Plasmodium falciparum motility” (Nat Chem Biol, 2008)",
  "key": {"[1]": {"experiment": "Inhibition of GST-fused Plasmodium falciparum recombinant CDPK1 expressed in Escherichia coli Rosetta 2 assessed as inhibition of [gamma-33P]ATP incorporation into substrate peptide by scintillation counting"}, "Toxoplasma gondii [2]": {"tested_on": "Toxoplasma gondii", "experiment": "Antimicrobial activity against Toxoplasma gondii […] infected in african green monkey BSC1 cells assessed as parasite invasion at 12.5 uM after 48 hrs by microscopy relative to control", "assay_type": "functional, BSC-1"}, "Toxoplasma gondii [3]": {"tested_on": "Toxoplasma gondii", "experiment": "Antimicrobial activity against Toxoplasma gondii […] infected in african green monkey BSC1 cells assessed as parasite invasion at 3.1 uM after 48 hrs by microscopy relative to control", "assay_type": "functional, BSC-1"}, "Toxoplasma gondii [4]": {"tested_on": "Toxoplasma gondii", "experiment": "Antimicrobial activity against Toxoplasma gondii […] infected in african green monkey BSC1 cells assessed as inhibition of parasite invasion at 1.56 uM after 48 hrs by microscopy relative to control", "assay_type": "functional, organism-based", "settings": "BSC-1"}, "Plasmodium falciparum [5]": {"tested_on": "Plasmodium falciparum", "experiment": "Antiplasmodial activity against multidrug-resistant Plasmodium falciparum Dd2 after 72 hrs by SYBR green assay", "assay_type": "functional, organism-based", "settings": "Dd2, 72 h", "how_it_was_run": "(§1)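 Parasites grown in human O+ erythrocytes in RPMI with human serum and albumax. For the assay, serially diluted compounds were added to screening medium (RPMI, 4.16 mg/ml albumax) at 2.5% hematocrit and 0.3% parasitemia, then incubated 72 h in 93% N2/4% CO2/3% O2. DMSO served as baseline and uninfected erythrocytes as background. SYBR Green fluorescence was read at 520 nm to give EC50.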"}, "Plasmodium falciparum [6]": {"tested_on": "Plasmodium falciparum", "experiment": "Antiplasmodial activity against multidrug-resistant Plasmodium falciparum FCB after 72 hrs by SYBR green assay", "assay_type": "functional, organism-based", "how_it_was_run": "as §1"}, "[7]": {"experiment": "Cytotoxicity against CHO cells after 72 hrs by Cell Titer Glo assay", "assay_type": "cell-based, Cricetulus griseus", "settings": "chinese hamster, read-out: ED50", "how_it_was_run": "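Cells were seeded at 250 per well in DMEM with 5% FBS in 1,536-well plates, and compound was added the next day. Culture ran 72 h, matching the parasite proliferation assay. Viability was read by Cell Titer Glo luminescence, and EC50 was derived.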"}, "[8]": {"experiment": "Cytotoxicity against human Hep2 cells after 72 hrs by Cell Titer Glo assay", "assay_type": "cell-based, HEp-2", "settings": "read-out: ED50", "how_it_was_run": "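Cells seeded at 250 per well in DMEM with 5% fetal bovine serum. Compound added the next day, followed by 72 h culture to match the parasite proliferation assay. Viability read by Cell Titer Glo luminescence.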"}, "Plasmodium yoelii": {"tested_on": "Plasmodium yoelii", "experiment": "Antiplasmodial activity blood stage Plasmodium yoelii infected in BALB/c mice (Mus musculus) assessed as delay in onset of parasitaemia at 10 mg/kg, perorally BID for 6 days measured after 6 days post infection by Peter's test", "assay_type": "functional, organism-based", "design": "dose 10 mg/kg"}, "Plasmodium falciparum [9]": {"tested_on": "Plasmodium falciparum", "experiment": "Binding affinity to Plasmodium falciparum PF10_0153 at 2.5 mM by LC/MS/MS analysis", "how_it_was_run": "(§2)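 P. falciparum parasite lysate was incubated with agarose-immobilized inhibitor and washed extensively. Retained proteins were eluted with urea, resolved by SDS-PAGE and identified by LC/MS/MS. In a competition arm, free inhibitor (2.5 mM) was added to the lysate before incubation with the beads under identical conditions.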"}, "Plasmodium falciparum [10]": {"tested_on": "Plasmodium falciparum", "experiment": "Binding affinity to Plasmodium falciparum PF08_0054 at 2.5 mM by LC/MS/MS analysis", "how_it_was_run": "as §2"}, "Plasmodium falciparum [11]": {"tested_on": "Plasmodium falciparum", "experiment": "Binding affinity to Plasmodium falciparum PFL1170w at 2.5 mM by LC/MS/MS analysis", "how_it_was_run": "as §2"}, "Plasmodium falciparum [12]": {"tested_on": "Plasmodium falciparum", "experiment": "Binding affinity to Plasmodium falciparum PF11_0351 at 2.5 mM by LC/MS/MS analysis", "how_it_was_run": "as §2"}, "Plasmodium falciparum [13]": {"tested_on": "Plasmodium falciparum", "experiment": "Binding affinity to Plasmodium falciparum MAL7P1.228 at 2.5 mM by LC/MS/MS analysis", "how_it_was_run": "as §2"}, "Plasmodium falciparum [14]": {"tested_on": "Plasmodium falciparum", "experiment": "Binding affinity to Plasmodium falciparum PFC0720w at 2.5 mM by LC/MS/MS analysis", "how_it_was_run": "as §2"}, "Plasmodium falciparum [15]": {"tested_on": "Plasmodium falciparum", "experiment": "Binding affinity to Plasmodium falciparum PF13_0304 at 2.5 mM by LC/MS/MS analysis", "how_it_was_run": "as §2"}, "Plasmodium falciparum [16]": {"tested_on": "Plasmodium falciparum", "experiment": "Binding affinity to Plasmodium falciparum PF08_0003 at 2.5 mM by LC/MS/MS analysis", "how_it_was_run": "as §2"}, "[17]": {"experiment": "Cmax in BALB/c mouse at 20 mg/kg single oral dose after 24 hrs by LC/MS/MS analysis", "settings": "in vivo"}, "[18]": {"experiment": "Plasma concentration in BALB/c mouse at 20 mg/kg single oral dose after 24 hrs by LC/MS/MS analysis"}, "Plasmodium falciparum [19]": {"tested_on": "Plasmodium falciparum", "experiment": "Antimicrobial activity against Plasmodium falciparum 3D7 infected in human erythrocytes after 48 hrs by microscopy"}, "Plasmodium falciparum [20]": {"tested_on": "Plasmodium falciparum", "experiment": "Antimicrobial activity against Plasmodium falciparum 3D7 schizonts infected in human erythrocytes assessed as effect on parasitemia at 225 to 450 nM after 32 hrs by microscopy"}, "Plasmodium falciparum [21]": {"tested_on": "Plasmodium falciparum", "experiment": "Antimicrobial activity against Plasmodium falciparum 3D7 schizonts infected in human erythrocytes assessed as effect on parasitemia at 225 to 450 nM after 48 hrs by microscopy"}, "Toxoplasma gondii [22]": {"tested_on": "Toxoplasma gondii", "experiment": "Antimicrobial activity against Toxoplasma gondii […] infected in african green monkey BSC1 cells assessed as parasite invasion at 100 uM after 90 mins by microscopy relative to control"}, "Plasmodium falciparum [23]": {"tested_on": "Plasmodium falciparum", "experiment": "Antimicrobial activity against Plasmodium falciparum schizonts infected in human erythrocytes assessed as minimal effect on parasite cell cycle at 450 nM treated 36 hrs after release of ring stage by microscopy"}},
  "note": "Activity calls are given as the source filed them. The rule behind the calls is not given here.",
  "data": [
    {"compound": "N[C@H]1CC[C@H](Nc2nc(Nc3ccc(C(=O)N4CCCCC4)cc3)c3ncn(-c4cccc(F)c4)c3n2)CC1", "note": "[PURFALCAMINE]", "values": [
      {"measurement": "IC50", "setting": "[1]", "result": 17, "unit": "nM"},
      {"measurement": "Activity", "setting": "Toxoplasma gondii [2]", "result": 20, "unit": "%"},
      {"measurement": "Activity", "setting": "Toxoplasma gondii [3]", "result": 60, "unit": "%"},
      {"measurement": "inhibition", "setting": "Toxoplasma gondii [4]", "result": "inactive"},
      {"measurement": "EC50", "setting": "Plasmodium falciparum [5]", "result": 259, "unit": "nM"},
      {"measurement": "EC50", "setting": "Plasmodium falciparum [6]", "result": 169, "unit": "nM"},
      {"measurement": "CC50 at 72 h", "setting": "[7]", "result": 12300, "unit": "nM"},
      {"measurement": "CC50 at 72 h", "setting": "[8]", "result": 7240, "unit": "nM"},
      {"measurement": "Activity", "setting": "Plasmodium yoelii", "result": "Active"},
      {"measurement": "Activity", "setting": "Plasmodium falciparum [9]", "result": "inactive"},
      {"measurement": "Activity", "setting": "Plasmodium falciparum [10]", "result": "inactive"},
      {"measurement": "Activity", "setting": "Plasmodium falciparum [11]", "result": "inactive"},
      {"measurement": "Activity", "setting": "Plasmodium falciparum [12]", "result": "inactive"},
      {"measurement": "Activity", "setting": "Plasmodium falciparum [13]", "result": "inactive"},
      {"measurement": "Activity", "setting": "Plasmodium falciparum [14]", "result": "inactive"},
      {"measurement": "Activity", "setting": "Plasmodium falciparum [15]", "result": "inactive"},
      {"measurement": "Activity", "setting": "Plasmodium falciparum [16]", "result": "inactive"},
      {"measurement": "Cmax", "setting": "[17]", "result": 2600, "unit": "nM"},
      {"measurement": "concentration at 24 h", "setting": "[18]", "result": 23, "unit": "nM"},
      {"measurement": "EC90", "setting": "Plasmodium falciparum [19]; Plasmodium falciparum 3D7", "result": 414, "unit": "nM"},
      {"measurement": "EC50", "setting": "Plasmodium falciparum [19]; Plasmodium falciparum 3D7, 48 h", "result": 230, "unit": "nM"},
      {"measurement": "inhibition", "setting": "Plasmodium falciparum [20]", "result": "inactive"},
      {"measurement": "Activity", "setting": "Plasmodium falciparum [21]", "result": "Active"},
      {"measurement": "Activity", "setting": "Toxoplasma gondii [22]", "result": "<=20%"},
      {"measurement": "Activity", "setting": "Plasmodium falciparum [23]", "result": "Active"}
    ]}
  ]
}
